# Data as given in ChEMBL document CHEMBL4007452, “Discovery of an Orally Selective Inhibitor of Signal Transducer and Activator of Transcription 3 Using Advanced Multiple Ligand Simultaneous Docking” (J Med Chem, 2017).
# The source made the active and inactive calls. No cut-off for these calls is given here.
# Legend:
# MDA-MB-231 [1] = experiment: Antiproliferative activity against human MDA-MB-231 cells after 24 hrs by MTT assay; type: functional, cell-based; conditions: MDA-MB-231, 24 h
# Summary of the method: (§1)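 Cells were seeded at 3000 per well and incubated 24 h at 37 °C. Compounds were added in triplicate with 10% FBS: 0.1-10 or 0.1-20 µM for cancer lines, 3.125-400 µM for MCF-10A. Viability was read by MTT absorbance at 595 nm, with IC50 fitted from the curves. DMSO stocks were 20 mM.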
# [2] = Antiproliferative activity against human UW288-1 cells after 24 hrs by MTT assay; type: functional, cell-based; conditions: UW288-1, 24 h; summary of the method: as §1
# U2OS = experiment: Antiproliferative activity against human U2OS cells after 24 hrs by MTT assay; type: functional, cell-based; summary of the method: as §1
# [3] = target: Epidermal growth factor receptor (Homo sapiens) (UniProt P00533); experiment: Inhibition of EGFR in human MDA-MB-231 cells assessed as reduction in p-Akt level at 2.5 to 5 uM after 12 hrs by immunoblot analysis; type: cell-based
# Sequence of Epidermal growth factor receptor (Homo sapiens) (P00533 whole entry): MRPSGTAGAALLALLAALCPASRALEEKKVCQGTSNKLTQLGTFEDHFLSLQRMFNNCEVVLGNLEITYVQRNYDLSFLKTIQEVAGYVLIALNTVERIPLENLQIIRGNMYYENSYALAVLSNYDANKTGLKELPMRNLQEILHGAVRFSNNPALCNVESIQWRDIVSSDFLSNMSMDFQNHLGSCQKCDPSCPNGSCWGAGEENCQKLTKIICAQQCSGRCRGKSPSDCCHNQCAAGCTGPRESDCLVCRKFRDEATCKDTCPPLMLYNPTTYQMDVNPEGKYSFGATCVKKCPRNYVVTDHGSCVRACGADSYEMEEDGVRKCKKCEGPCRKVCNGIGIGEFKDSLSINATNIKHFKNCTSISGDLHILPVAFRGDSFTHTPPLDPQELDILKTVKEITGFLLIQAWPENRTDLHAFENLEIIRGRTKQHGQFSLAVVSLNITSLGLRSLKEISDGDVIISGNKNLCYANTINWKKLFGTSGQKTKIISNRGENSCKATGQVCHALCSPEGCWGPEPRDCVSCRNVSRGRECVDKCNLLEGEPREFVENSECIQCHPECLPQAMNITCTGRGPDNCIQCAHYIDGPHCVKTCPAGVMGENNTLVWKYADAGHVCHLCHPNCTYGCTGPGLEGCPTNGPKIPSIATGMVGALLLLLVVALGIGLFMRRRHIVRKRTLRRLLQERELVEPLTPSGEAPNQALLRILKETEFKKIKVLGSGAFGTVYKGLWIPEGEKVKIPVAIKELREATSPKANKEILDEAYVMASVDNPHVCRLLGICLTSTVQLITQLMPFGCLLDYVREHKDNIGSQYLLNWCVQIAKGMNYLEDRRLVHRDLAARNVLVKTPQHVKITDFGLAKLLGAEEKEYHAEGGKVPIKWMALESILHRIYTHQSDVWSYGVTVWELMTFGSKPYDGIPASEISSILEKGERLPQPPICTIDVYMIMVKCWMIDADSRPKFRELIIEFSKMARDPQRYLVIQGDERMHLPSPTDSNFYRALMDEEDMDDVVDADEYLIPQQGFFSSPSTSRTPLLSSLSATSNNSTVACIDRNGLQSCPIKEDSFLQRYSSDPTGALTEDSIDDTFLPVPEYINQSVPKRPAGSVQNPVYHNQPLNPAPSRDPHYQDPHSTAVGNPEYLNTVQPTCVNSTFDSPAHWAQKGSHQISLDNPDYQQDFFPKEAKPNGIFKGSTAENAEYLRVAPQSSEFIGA
# Summary of the method: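 MDA-MB-231 cells at 60–80% confluence were treated 12 h with 10% FBS at 2.5-10 µM or 2.5-5 µM, against a DMSO control. Whole-cell lysates were immunoblotted, with bands quantified as percent of control.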
# [4] = Antiproliferative activity against human UW426 cells after 24 hrs by MTT assay; type: functional, cell-based; conditions: UW426, 24 h; summary of the method: as §1
# [5] = Antiproliferative activity against human BkPC-3 cells after 24 hrs by MTT assay; type: functional, cell-based; conditions: BkPC-3, 24 h; summary of the method: as §1
# MDA-MB-231 [6] = experiment: Anticancer activity against human MDA-MB-231 cells xenografted in BALB/c nude mouse assessed as reduction in tumor volume at 40 mg/kg, po qd; type: functional, organism-based
# Summary of the method: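 Female athymic BALB/c nude mice, 6 weeks old, bearing s.c. flank MDA-MB-231 xenografts (5 x 10^6 cells). Dosing began at about 100 mm3 tumor volume; 8 mice per group, one tumor each. Drug was given orally in saline, with a saline vehicle control, for 32 days. Caliper L and W measured every other day; volume = 0.5236×L×W².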
# [7] = Cmax in Sprague-Dawley rat plasma at 10 mg/kg, po measured after 24 hrs by UPLC analysis; type: ADME, organism-based; design: dose 10 mg/kg, route oral
# Summary of the method: (§2)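 Rat plasma sampled from 2 min to 24 h after a single i.v. (1 mg/kg) or p.o. (10 mg/kg) dose. Parameters were derived from the concentration-time profiles. The bioanalytical method was validated to FDA guidelines for selectivity, linearity, LLOQ, accuracy, precision, recovery, matrix effect and stability.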
# Mus musculus [8] = experiment: Toxicity in BALB/c nude mouse xenografted with human MDA-MB-231 cells assessed as lung damage at 40 mg/kg, po qd administered for 32 days by H&E staining based light microscopy; type: organism-based; conditions: in vivo, 768 h
# Summary of the method: (§3)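 6-week-old female athymic SPF BALB/c nude mice received 5 x 10^6 MDA-MB-231 cells s.c. in the flank. Oral treatment began once tumors reached about 100 mm3, with 8 mice per group and a saline vehicle control. […] Treatment lasted 32 days. Heart, liver, spleen, lung and kidney were fixed 48 h in 10% neutral-buffered formaldehyde, paraffin-embedded, cut at 5 µm, H&E-stained and examined by light microscopy.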
# [9] = AUC (0 to t) in Sprague-Dawley rat plasma at 1 mg/kg, iv measured after 24 hrs by UPLC analysis; type: ADME, organism-based; design: dose 1 mg/kg, time < 24 hr, route intravenous; summary of the method: as §2
# [10] = Initial plasma concentration in Sprague-Dawley rat at 1 mg/kg, iv measured after 24 hrs by UPLC analysis; type: ADME, organism-based; summary of the method: as §2
# [11] = Terminal half life in Sprague-Dawley rat plasma at 10 mg/kg, po measured after 24 hrs by UPLC analysis; type: ADME, organism-based; conditions: read-out: beta t1/2 (converted)
# Summary of the method: (§4)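 Rats dosed i.v. or p.o. Plasma concentrations followed from 2 min to 24 h after dosing. The bioanalytical method was validated to FDA guidelines for selectivity, linearity, LLOQ, accuracy, precision, recovery, matrix effect and stability.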
# Mus musculus [12] = experiment: Toxicity in BALB/c nude mouse xenografted with human MDA-MB-231 cells assessed as heart damage at 40 mg/kg, po qd administered for 32 days by H&E staining based light microscopy; type: organism-based; conditions: in vivo, 768 h; summary of the method: as §3
# Rattus norvegicus [13] = experiment: AUMC (0 to infinity) in Sprague-Dawley rat plasma at 1 mg/kg, iv measured after 24 hrs by UPLC analysis; type: ADME, organism-based; conditions: in vivo; summary of the method: as §2
# [14] = Tmax in Sprague-Dawley rat plasma at 1 mg/kg, iv measured after 24 hrs by UPLC analysis; type: ADME, organism-based; summary of the method: as §4
# Rattus norvegicus [15] = experiment: Apparent volume of distribution in Sprague-Dawley rat plasma at 10 mg/kg, po measured after 24 hrs by UPLC analysis; type: ADME, organism-based; conditions: in vivo; summary of the method: as §2
# [16] = MRT (0 to t) in Sprague-Dawley rat plasma at 10 mg/kg, po measured after 24 hrs by UPLC analysis; type: ADME, organism-based; summary of the method: as §2
# Mus musculus [17] = experiment: Toxicity in BALB/c nude mouse xenografted with human MDA-MB-231 cells assessed as liver damage at 40 mg/kg, po qd administered for 32 days by H&E staining based light microscopy; type: organism-based; conditions: in vivo, 768 h; summary of the method: as §3
# [18] = Apparent volume of distribution in Sprague-Dawley rat plasma at 1 mg/kg, iv measured after 24 hrs by UPLC analysis; type: ADME, organism-based; conditions: read-out: Vz; summary of the method: as §2
# [19] = AUC (0 to infinity) in Sprague-Dawley rat plasma at 1 mg/kg, iv measured after 24 hrs by UPLC analysis; type: ADME, organism-based; design: dose 1 mg/kg, time infinity, route intravenous; summary of the method: as §2
# Mus musculus [20] = experiment: Toxicity in BALB/c nude mouse xenografted with human MDA-MB-231 cells assessed as kidney damage at 40 mg/kg, po qd administered for 32 days by H&E staining based light microscopy; type: organism-based; conditions: in vivo, 768 h; summary of the method: as §3
# [21] = Cmax in Sprague-Dawley rat plasma at 1 mg/kg, iv measured after 24 hrs by UPLC analysis; type: ADME, organism-based; design: dose 1 mg/kg, route intravenous; summary of the method: as §2
# Mus musculus [22] = experiment: Toxicity in BALB/c nude mouse xenografted with human MDA-MB-231 cells assessed as reduction in body weight at 40 mg/kg, po administered for 32 days; type: organism-based; conditions: in vivo, 768 h
# Summary of the method: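 MDA-MB-231 cells (5 x 10^6) were implanted s.c. in the flank of 6-week-old female athymic BALB/c nude mice. Oral dosing started at a tumor volume of about 100 mm3, with 8 mice per group and a saline vehicle control. […] Body weight was tracked over the 32-day treatment.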
# Rattus norvegicus [23] = experiment: AUMC (0 to infinity) in Sprague-Dawley rat plasma at 10 mg/kg, po measured after 24 hrs by UPLC analysis; type: ADME, organism-based; conditions: in vivo; summary of the method: as §2
# Rattus norvegicus [24] = experiment: AUMC (0 to t) in Sprague-Dawley rat plasma at 10 mg/kg, po measured after 24 hrs by UPLC analysis; type: ADME, organism-based; conditions: in vivo; summary of the method: as §2
# [25] = Terminal half life in Sprague-Dawley rat plasma at 1 mg/kg, iv measured after 24 hrs by UPLC analysis; type: ADME, organism-based; conditions: read-out: beta t1/2 (converted); summary of the method: as §4
# [26] = AUC (0 to infinity) in Sprague-Dawley rat plasma at 10 mg/kg, po measured after 24 hrs by UPLC analysis; type: ADME, organism-based; design: dose 10 mg/kg, route oral, time infinity; summary of the method: as §2
# [27] = AUC (0 to t) in Sprague-Dawley rat plasma at 10 mg/kg, po measured after 24 hrs by UPLC analysis; type: ADME, organism-based; design: time < 24 hr, dose 10 mg/kg, route oral; summary of the method: as §2
# [28] = MRT (0 to t) in Sprague-Dawley rat plasma at 1 mg/kg, iv measured after 24 hrs by UPLC analysis; type: ADME, organism-based; summary of the method: as §2
# Rattus norvegicus [29] = experiment: AUMC (0 to t) in Sprague-Dawley rat plasma at 1 mg/kg, iv measured after 24 hrs by UPLC analysis; type: ADME, organism-based; conditions: in vivo; summary of the method: as §2
# [30] = MRT (0 to infinity) in Sprague-Dawley rat plasma at 10 mg/kg, po measured after 24 hrs by UPLC analysis; type: ADME, organism-based; summary of the method: as §2
# Mus musculus [31] = experiment: Toxicity in BALB/c nude mouse xenografted with human MDA-MB-231 cells assessed as spleen damage at 40 mg/kg, po qd administered for 32 days by H&E staining based light microscopy; type: organism-based; conditions: in vivo, 768 h; summary of the method: as §3
# [32] = MRT (0 to infinity) in Sprague-Dawley rat plasma at 1 mg/kg, iv measured after 24 hrs by UPLC analysis; type: ADME, organism-based; summary of the method: as §2
# [33] = Oral bioavailability in Sprague-Dawley rat at 10 mg/kg measured after 24 hrs by UPLC analysis; type: ADME, organism-based; conditions: in vivo
# [34] = Tmax in Sprague-Dawley rat plasma at 10 mg/kg, po measured after 24 hrs by UPLC analysis; type: ADME, organism-based; summary of the method: as §4
# CCRF S-180 = experiment: Anticancer activity against […] cells xenografted in BALB/c nude mouse assessed as reduction in tumor weight at 1 mg/kg, ip measured after 21 days relative to vehicle control; type: functional; design: scale not given: the % may be the effect or the level left
# Summary of the method: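 Male mice, 4 weeks old, given s.c. flank S180 mouse sarcoma cells (3 x 10^6). From day 2, 10 mice per group received saline vehicle, oral drug at 5 mg/kg, or i.p. drug at 1 mg/kg, each dissolved in saline. Therapy ran 21 days; tumor weight and body weight were recorded.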
# Mus musculus [35] = experiment: Toxicity in BALB/c nude mouse xenografted with […] S180 cells assessed as reduction in kidney size at 1 mg/kg, ip after 21 days; type: organism-based; conditions: in vivo, 504 h
# Mus musculus [36] = experiment: Toxicity in BALB/c nude mouse xenografted with […] S180 cells assessed as reduction in liver size at 1 mg/kg, ip after 21 days; type: organism-based; conditions: in vivo, 504 h
# Mus musculus [37] = experiment: Toxicity in BALB/c nude mouse xenografted with […] S180 cells assessed as reduction in spleen size at 1 mg/kg, ip after 21 days; type: organism-based; conditions: in vivo, 504 h
# Mus musculus [38] = experiment: Toxicity in BALB/c nude mouse xenografted with […] S180 cells assessed as body weight loss at 1 mg/kg, ip after 13 days relative to vehicle control; type: organism-based; conditions: in vivo, 312 h
smiles,measurement,setting,value
CN(CC(=O)N(Cc1ccc(C2CCCCC2)cc1)c1ccc(C(=O)O)c(O)c1)S(=O)(=O)c1c(F)c(F)c(F)c(F)c1F,IC50,MDA-MB-231 [1],6.8 µM
same,IC50,[2],9.8 µM
same,IC50,U2OS,8.3 µM
same,inhibition,[3],Active
same,IC50,[4],10.2 µM
same,IC50,[5],6.9 µM
COc1cc2ncnc(Nc3ccc(F)c(Cl)c3)c2cc1OCCCN1CCOCC1 [GEFITINIB],Activity,MDA-MB-231 [6],Active
same,Cmax,[7],1.2 µg/mL
same,Activity,Mus musculus [8],Non-Toxic
same,AUC(0-t) at 24 h,[9],0.491 µg·h/mL
same,C0 at 24 h,[10],0.715 µg/mL
same,half-life,[11],2.17 h
same,Activity,Mus musculus [12],Non-Toxic
same,AUMC,Rattus norvegicus [13],1261.5 hr2.ng/ml
same,Tmax,[14],1.98 min
same,Vz,Rattus norvegicus [15],13.2387 L/kg
same,MRT last at 24 h,[16],2.4 h
same,Activity,Mus musculus [17],Non-Toxic
same,Vd,[18],6.68 L/kg
same,AUC(0-inf),[19],0.501 µg·h/mL
same,Activity,Mus musculus [20],Non-Toxic
same,Cmax,[21],0.621 µg/mL
same,Activity,Mus musculus [22],Non-Toxic
same,AUMC,Rattus norvegicus [23],5903.9 hr2.ng/ml
same,AUMCt,Rattus norvegicus [24],5649.7 hr2.ng/ml
same,half-life,[25],2.39 h
same,AUC(0-inf),[26],2.37 µg·h/mL
same,AUC(0-t) at 24 h,[27],2.36 µg·h/mL
same,MRT last at 24 h,[28],2.12 h
same,AUMCt,Rattus norvegicus [29],1098 hr2.ng/ml
same,MRT inf,[30],2.49 h
same,Activity,Mus musculus [31],Non-Toxic
same,MRT inf,[32],2.4 h
same,bioavailability,[33],47.4%
same,Tmax,[34],1 h
COc1cccc2c1C(=O)c1c(O)c3c(c(O)c1C2=O)C[C@@](O)(C(=O)CO)C[C@@H]3O[C@H]1C[C@H](N)[C@H](O)[C@H](C)O1 [DOXORUBICIN],Activity,CCRF S-180,52.23%
same,Activity,Mus musculus [35],Toxic
same,Activity,Mus musculus [36],Toxic
same,Activity,Mus musculus [37],Toxic
same,Activity,Mus musculus [38],21.01%
